The values below come from PubChem BioAssay.

Assay [1] can be described thus: Her2 expression decrease, cell viability multiplex – SKBR3 breast tumor cells, AlphaScreen, ATP viability, primary screen (AID 461).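 On Her2 level: lower value means less Her2 protein in the cells.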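 On viability: percent of carrier control wells set as 100% viability.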 The conditions noted are these: SKBR3 Her2 protein level, 18-24 h, measured here: SKBR3 viability, ATP luminescence, at 10 µM. For orientation: In Alpha technology, singlet oxygen from a donor bead excites a nearby acceptor bead.
Assay [2] has as its target Receptor tyrosine-protein kinase erbB-2 (Homo sapiens) (UniProt P04626). The description is as above. The conditions noted are these: 18-24 h, at 10 µM, stronger effect = lower value.
A short description of assay [3]: reduced viability of SK-BR-3 breast cancer cells – cell-based, 24 h, human, pilot screen (AID 572;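 active means viability at or below 10% of carrier control in both of two separate runs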;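 further: compound exposure lasted between 18 and 24 h rather than exactly 24 h; 100% = carrier-treated control wells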). The conditions noted are these: SK-BR-3 viability, CellTiter-Glo luminescence, at 10 µM, stronger effect = lower value. (In ATP-based viability assays light output follows the ATP content of the culture.)
The nature of assay [4]: HUVEC growth inhibition – cell-based, human, primary screen (AID 575;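 active means viability at or below 30% in both replicate assays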;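 further: 100% = median of untreated cell wells with 0.1% DMSO on each plate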). The conditions noted are these: HUVEC proliferation, CellTiter-Glo luminescence, 72 h; at 10 µM; stronger effect = lower value. A digest of the protocol:
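Timing: 72 h treatment at 37 °C; material: HUVEC primary cells; technique: CellTiter-Glo luminescence measuring cellular ATP; controls: vehicle and MePR control wells; measure: percent of median DMSO-control luminescence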

Assay [5] is described as follows: H69AR cell proliferation blockers – human, duplicate replicates, primary screen (AID 580;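 active means viability at or under a set limit in both replicates, limit being median viability minus 3 SD, cut at about 48% in these data, passing the limit was not always enough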;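 further: 100% = mean luminescence of untreated wells and 0% = no signal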). The conditions noted are these: H69AR lung tumor cells viability, ATP luminescence, 72 h; at 10 µM; stronger effect = lower value.
A short description of assay [6]: MRP1 drug-resistance reversers in H69AR cells – cell-based, doxorubicin co-treatment, pilot screen (AID 601;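 active means viability loss from added drug above about 55%, and viability with drug at most 40%, in both replicates, limit read from the data, passing the limit was not always enough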). The conditions noted are these: CellTiter-Glo, 72 h, at 10 µM; for differential viability (reversal): stronger effect = higher value.
Assay [7] in a line: yeast transport mutant growth inhibition pilot in 384-well plates, post-Golgi transport modulator project (AID 636; in the data active means inhibition above about 31%). The conditions noted are these: absorbance 615 nm, about 18 h, stronger effect = higher value.
The nature of assay [8]: growth suppression of yeast trafficking mutant, preliminary HTS, modulators of trafficking downstream of Golgi apparatus project, 1536-format plate, OD 615 nm (AID 637; in the data active means inhibition above about 30%). The conditions noted are these: yeast transport mutant growth, absorbance 615 nm, 18 h; stronger effect = higher value.
Setting [9] is: H69AR cells + 2 uM doxorubicin, measured here: viability with 2 uM doxorubicin, stronger effect = lower value.
The mark [10] stands for this setting: H69AR cells, compound alone cytotoxicity.

Active and inactive are the calls of the source.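 How the source made its calls, unless noted: active means Her2 level under about 52% in both replicate screens, with viability over 70% of control (limit read from the data); inconclusive means Her2 under the limit in one screen only, or viability under 70%; inactive means Her2 level above the set limit.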

Receptor tyrosine-protein kinase erbB-2 (Homo sapiens), sequence (P04626 whole entry, looked up): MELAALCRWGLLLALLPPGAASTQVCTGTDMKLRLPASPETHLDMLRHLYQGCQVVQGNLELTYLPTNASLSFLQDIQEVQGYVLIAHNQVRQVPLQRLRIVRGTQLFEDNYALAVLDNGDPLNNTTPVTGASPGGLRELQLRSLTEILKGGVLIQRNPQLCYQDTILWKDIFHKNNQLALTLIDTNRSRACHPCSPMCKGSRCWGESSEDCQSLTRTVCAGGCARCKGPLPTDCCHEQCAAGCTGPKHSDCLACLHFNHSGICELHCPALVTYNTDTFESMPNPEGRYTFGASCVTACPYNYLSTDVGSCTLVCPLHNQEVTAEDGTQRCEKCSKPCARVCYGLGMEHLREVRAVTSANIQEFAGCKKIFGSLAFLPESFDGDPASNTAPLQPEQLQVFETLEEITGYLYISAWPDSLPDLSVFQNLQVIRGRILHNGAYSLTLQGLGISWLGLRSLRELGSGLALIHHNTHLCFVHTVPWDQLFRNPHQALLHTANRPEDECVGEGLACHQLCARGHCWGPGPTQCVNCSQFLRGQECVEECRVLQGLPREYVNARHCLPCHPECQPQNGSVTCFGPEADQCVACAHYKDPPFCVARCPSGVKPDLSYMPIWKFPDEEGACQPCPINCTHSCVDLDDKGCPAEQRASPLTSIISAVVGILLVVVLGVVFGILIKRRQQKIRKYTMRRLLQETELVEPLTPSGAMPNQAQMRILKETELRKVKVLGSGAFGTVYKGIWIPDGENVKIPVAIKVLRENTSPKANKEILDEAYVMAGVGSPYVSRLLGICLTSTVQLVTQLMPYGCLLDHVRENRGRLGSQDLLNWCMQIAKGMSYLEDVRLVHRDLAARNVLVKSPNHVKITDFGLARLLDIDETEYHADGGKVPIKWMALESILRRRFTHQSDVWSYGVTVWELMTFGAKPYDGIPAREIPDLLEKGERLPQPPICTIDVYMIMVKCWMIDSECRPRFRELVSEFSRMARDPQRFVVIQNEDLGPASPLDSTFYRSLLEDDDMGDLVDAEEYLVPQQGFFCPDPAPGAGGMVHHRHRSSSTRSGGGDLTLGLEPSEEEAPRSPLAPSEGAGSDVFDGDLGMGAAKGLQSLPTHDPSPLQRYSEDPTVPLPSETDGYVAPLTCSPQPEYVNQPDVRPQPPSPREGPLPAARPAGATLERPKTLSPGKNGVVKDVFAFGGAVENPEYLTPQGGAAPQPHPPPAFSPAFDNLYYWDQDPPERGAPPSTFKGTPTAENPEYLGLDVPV

Take `O=C(CCCc1cccs1)Nc1nc2c(s1)CCCC2`: the viability – broadly, a read-out of living cells in per cent, often relative to untreated cells – is 86.5% in assay [1]; 86.5% (inactive) in assay [3]; 55.3% (inactive) in assay [4]; 84.5% (inactive) in assay [5]; 81.7% in assay [6] (setting [9]); 84.5% in assay [6] (setting [10]). Also, the Her2 level in assay [2] was 74% (inactive). In addition, the differential viability (reversal) in assay [6] (H69AR cells + 2 uM doxorubicin) was 2.73% (inactive). For the same molecule, the figures for the inhibition in assay [7] and in assay [8] were -9.19% (inactive) and 0.82% (inactive), respectively.

With `COc1ccc(Cl)c(NCCC(=O)O)c1`, the viability is 88% in assay [1]; 88% (inactive) in assay [3]; 98.6% (inactive) in assay [4]; 95.6% (inactive) in assay [5]; 88.5% in assay [6] (setting [9]); 95.6% in assay [6] (setting [10]). Also, the Her2 level in assay [2] is 107% (inactive). For the same molecule, the differential viability (reversal) in assay [6] (H69AR cells + 2 uM doxorubicin) is 7.1% (inactive). The inhibition (as a rule, the drop in the measured response relative to a control, in per cent) is -1.37% (inactive) in assay [7] and 9.37% (inactive) in assay [8].

`O=C(CSc1nc2ccccc2o1)Nc1ccccc1`: the viability in assay [1] was 107%; in assay [3], 107% (inactive); in assay [4], 105% (inactive); in assay [5], 79% (inactive); in assay [6] (setting [9]) it was 90.4%; in assay [6] (setting [10]), 79%. Moreover, the Her2 level in assay [2] was 124% (inactive). Also, the differential viability (reversal) in assay [6] (H69AR cells + 2 uM doxorubicin) is -11.4% (inactive). For the same molecule, the inhibition in assay [7] is -0.9% (inactive); in assay [8], -4.83% (inactive).

`c1nnc(NC2=NCCCCC2)s1`: the viability in assay [1] was 91.5%; in assay [3], 91.5% (inactive); in assay [4], 109% (inactive); in assay [5] it was 101% (inactive); in assay [6] (setting [9]) it was 98.5%; in assay [6] (setting [10]) it was 101%. Moreover, the Her2 level in assay [2] was 112% (inactive). Moreover, the differential viability (reversal) in assay [6] (H69AR cells + 2 uM doxorubicin) was 2.23% (inactive). The inhibition in assay [7] is -2.16% (inactive); in assay [8] it was -7.5% (inactive).

As for `CCn1cc(C(=O)Nc2cc3c(cc2NC(C)=O)OCCO3)c(=O)c2ccc(C)nc21`, the viability is 96.5% in assay [1]; 96.5% (inactive) in assay [3]; 106% (inactive) in assay [4]; 91% (inactive) in assay [5]; 95% in assay [6] (setting [9]); 91% in assay [6] (setting [10]). Also, the Her2 level in assay [2] is 100% (inactive). Also, the differential viability (reversal) in assay [6] (H69AR cells + 2 uM doxorubicin) was -4.02% (inactive). The inhibition in assay [7] was -6.13% (inactive); in assay [8], 0.48% (inactive).

Regarding `CCn1c(=S)ccc2ccc(OC)cc21`, the viability was 88.5% in assay [1]; 88.5% (inactive) in assay [3]; 98.7% (inactive) in assay [4]; 101% (inactive) in assay [5]; 87.6% in assay [6] (setting [9]); 101% in assay [6] (setting [10]). Moreover, the Her2 level in assay [2] is 114% (inactive). Also, the differential viability (reversal) in assay [6] (H69AR cells + 2 uM doxorubicin) was 13.2% (inactive). The inhibition is -5.14% (inactive) in assay [7] and -7.46% (inactive) in assay [8].

Regarding `Cc1ccc2cc(C#N)c(N3CCCC3)nc2c1C`, the viability in assay [1] is 77%; in assay [3] it was 77% (inactive); in assay [4], 91.4% (inactive); in assay [5] it was 74.8% (inactive); in assay [6] (setting [9]) it was 78.5%; in assay [6] (setting [10]), 74.8%. For the same molecule, the Her2 level in assay [2] is 70.5% (inactive). The differential viability (reversal) in assay [6] (H69AR cells + 2 uM doxorubicin) is -3.67% (inactive). The inhibition is -5.27% (inactive) in assay [7] and -2.33% (inactive) in assay [8].

Consider `Cc1cc2cc(CN(CC3CCCO3)C(=O)c3cnccn3)c(=O)[nH]c2cc1C` (stereo not given), for which the viability in assay [1] was 75%; in assay [3], 75% (inactive); in assay [4], 89.9% (inactive); in assay [5], 92.3% (inactive); in assay [6] (setting [9]), 86.3%; in assay [6] (setting [10]), 92.3%. The Her2 level in assay [2] was 130% (inactive). In addition, the differential viability (reversal) in assay [6] (H69AR cells + 2 uM doxorubicin) is 6.07% (inactive). The inhibition in assay [7] is -0.8% (inactive); in assay [8] it was -4.59% (inactive).

With `COc1ccccc1N1CCN(Cc2nnnn2CCc2ccccc2)CC1`, the viability in assay [1] was 88%; in assay [3] it was 88% (inactive); in assay [4], 91.5% (inactive); in assay [5], 93.2% (inactive); in assay [6] (setting [9]), 89.7%; in assay [6] (setting [10]), 93.2%. The Her2 level in assay [2] was 112% (inactive). The differential viability (reversal) in assay [6] (H69AR cells + 2 uM doxorubicin) is 3.56% (inactive). The results for the inhibition in assay [7] and in assay [8] were 1.51% (inactive) and 25.6% (inactive), respectively.

With `CCC(c1nnnn1Cc1ccco1)N(CCc1ccccc1)Cc1cc2cccc(C)c2[nH]c1=O` (stereo not given), the viability in assay [1] is 105%; in assay [3], 105% (inactive); in assay [4], 69.2% (inactive); in assay [5], 62.9% (inactive); in assay [6] (setting [9]) it was 66.1%; in assay [6] (setting [10]) it was 62.9%. Also, in assay [2], the Her2 level was 77.5% (inactive). The differential viability (reversal) in assay [6] (H69AR cells + 2 uM doxorubicin) is -3.2% (inactive). Besides, the inhibition in assay [7] was -5% (inactive); in assay [8] it was -2.67% (inactive).

Turning to `CC1(C)CNC(=O)c2sc(N3CCOCC3)nc2C1`, the viability in assay [1] is 114%; in assay [3], 114% (inactive); in assay [4], 67.9% (inactive); in assay [5], 77.3% (inactive); in assay [6] (setting [9]), 82%; in assay [6] (setting [10]) it was 77.3%. Also, the Her2 level in assay [2] is 87% (inactive). Moreover, the differential viability (reversal) in assay [6] (H69AR cells + 2 uM doxorubicin) is -4.71% (inactive). The values for the inhibition in assay [7] and in assay [8] were -3.82% (inactive) and 1.27% (inactive), respectively.

With `CN(C)c1nc(Nc2ccc(Cl)cc2)nc(OCC#N)n1`, the viability in assay [1] is 105%; in assay [3], 105% (inactive); in assay [4], 63.2% (inactive); in assay [5], 81.8% (inactive); in assay [6] (setting [9]), 96.3%; in assay [6] (setting [10]) it was 81.8%. For the same molecule, in assay [2], the Her2 level was 80.5% (inactive). In addition, the differential viability (reversal) in assay [6] (H69AR cells + 2 uM doxorubicin) is -14.6% (inactive). The values for the inhibition in assay [7] and in assay [8] were -0.26% (inactive) and 11% (inactive), respectively.

As to `CNC(=O)Nc1cccc(C(F)(F)F)c1`, the viability in assay [1] is 105%; in assay [3], 105% (inactive); in assay [4], 93% (inactive); in assay [5], 93.6% (inactive); in assay [6] (setting [9]) it was 100%; in assay [6] (setting [10]), 93.6%. The Her2 level in assay [2] is 82.5% (inactive). In assay [6] (H69AR cells + 2 uM doxorubicin), the differential viability (reversal) is -6.37% (inactive). The inhibition is -4.08% (inactive) in assay [7] and 0% (inactive) in assay [8].

In the case of `C=CCc1cccc2cc(C(=O)NCc3cccnc3)c(=O)oc12`, the viability in assay [1] was 97.5%; in assay [3] it was 97.5% (inactive); in assay [4], 95% (inactive); in assay [5] it was 95% (inactive); in assay [6] (setting [9]), 90.1%; in assay [6] (setting [10]), 95%. Besides, the Her2 level in assay [2] is 112% (inactive). The differential viability (reversal) in assay [6] (H69AR cells + 2 uM doxorubicin) is 4.88% (inactive). Moreover, the results for the inhibition in assay [7] and in assay [8] were -0.52% (inactive) and -9.33% (inactive), respectively.

`O=C(OCn1nnc2ccccc2c1=O)C1CCN(S(=O)(=O)c2cccs2)CC1`: the viability in assay [1] is 97%; in assay [3] it was 97% (inactive); in assay [4] it was 97.7% (inactive); in assay [5], 105% (inactive); in assay [6] (setting [9]), 104%; in assay [6] (setting [10]) it was 105%. For the same molecule, the Her2 level in assay [2] is 133% (inactive). In addition, the differential viability (reversal) in assay [6] (H69AR cells + 2 uM doxorubicin) is 1.22% (inactive). Further, the inhibition is 1.54% (inactive) in assay [7] and -4.67% (inactive) in assay [8].
